The values below come from ChEMBL document CHEMBL5252546, “Salutaxel, a Conjugate of Docetaxel and a Muramyl Dipeptide (MDP) Analogue, Acts as Multifunctional Prodrug That Inhibits Tumor Growth and Metastasis” (J Med Chem, 2018).

Molecules are shown by their SMILES. Calls of active or inactive are those of the source. The rule behind the calls is not given here.

Data set [1] can be described thus: Toxicity in BALB/c mouse xenografted with mouse 4T1 cells assessed as decrease in body weight at 5.7 mg/kg,iv administrated with doxorubicin combination once per week for 4 weeks. It counts as organism-based. As to conditions: in vivo, 672 h. The procedure, abridged:
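4T1 mammary fat-pad model in BALB/c mice. Doxorubicin (4 mg/kg) was given alone or co-administered with the conjugate or its parent taxane, with iv saline vehicle. Readouts were body weight, tumour volume, tumour weight, lung metastatic nodules and lung metastasis score. Mean ± SEM, n = 10; ANOVA and Student's t test.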

The test system of data set [2] is 4T1. Briefly: Antitumor activity against mouse 4T1 cells implanted in BALB/c mouse assessed as decrease in serum IL-6 level at 5.7 mg/kg,iv administrated once per week for 4 weeks in presence of MDA-205 by ELISA. Type of data set: functional, organism-based. Background: In an ELISA, binding on a coated surface is turned into a signal by an enzyme label.
A further data set concerns COLO 205. Kind of data set: Antiproliferative activity against human COLO 205 cells assessed inhibition of cell growth incubated for 72 hrs by SRB assay. Type of data set: functional, cell-based. As to conditions: COLO 205, 72 h.
Data set [3] can be described thus: Toxicity in Beagle dog assessed as effect on respiratory frequency at 1 to 4 mg/kg,iv. The conditions noted are these: in vivo, dose 1-4 mg/kg. It counts as organism-based, Canis lupus familiaris.
Data set [4] is described as follows: Chronic toxicity in female Beagle dog at 3 to 18 mg/kg,iv administered once per week for 30 days. It counts as organism-based, Canis lupus familiaris. The conditions noted are these: in vivo, 720 h, dose 3-18 mg/kg, time 30 day. The gist of the method:
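Long-term toxicity: rats given iv 2, 4 or 8 mg/kg and dogs 3, 6 or 18 mg/kg once weekly over 30 days; toxicokinetics recorded; highest non-severely toxic dose determined by sex.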

The next data set concerns NCI-H1975. Briefly: Antitumor activity against human NCI-H1975 cells xenografted with BALB/c mouse assessed as inhibition of tumor growth at 10 mg/kg,iv administrated once per week for 3 weeks. It counts as functional, organism-based. The procedure, abridged: (§1)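 BALB/c nu/nu mice given subcutaneous human tumour cells in the right flank; dosing began at about 100–120 mm3 mean volume; iv once weekly for 3 weeks, with equimolar parent drug as positive control; tumour volume and weight measured; n = 8, mean ± SEM, ANOVA and Student's t test.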
On the technique in general: A xenograft is tissue or cells of one species grown in another, often human tumour cells in immunodeficient mice.

Data set [5] can be described thus: Tmax in male Beagle dog at 4 mg/kg,iv measured upto 24 hrs. Type of data set: ADME, organism-based, Canis lupus familiaris. As to conditions: in vivo.
The nature of data set [6]: Toxicity in BALB/c mouse xenografted with human A549/Taxol cells assessed as body weight loss at 10 mg/kg,iv administrated once per week for 3 weeks. As to conditions: in vivo, 504 h. It counts as organism-based, A549/TR.
The nature of data set [7]: Volume of distribution at steady state in male Beagle dog at 2 mg/kg,iv measured upto 24 hrs. Type of data set: ADME, organism-based, Canis lupus familiaris. The conditions noted are these: in vivo, read-out: Vdss.
In data set [8] the test system is 4T1. Kind of data set: Antitumor activity against mouse 4T1 cells implanted in BALB/c mouse assessed as decrease in lung MMP9 expression level at 5 to 20 mg/kg,iv administrated once per week for 4 weeks by western blot assay. It counts as functional, organism-based. As to conditions: dose 5-20 mg/kg. The gist of the method:
(§2)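 4T1 fat-pad model in BALB/c mice, iv once weekly for 4 weeks; MMP9, MMP2 and NOD1 in spleen, lung and tumour by western blot, β-actin loading control; bands averaged over five mice per group, representative of two independent experiments.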
Background: Immunoblotting shows a protein as a band on a membrane.

The nature of data set [9]: Tmax in male Beagle dog at 1 mg/kg,iv measured upto 24 hrs. Type of data set: ADME, organism-based, Canis lupus familiaris. As to conditions: in vivo.
The nature of data set [10]: Cmax in mouse plasma implanted with mouse 4T1 cells at 10 mg/kg,iv measured upto 72 hrs. Also on record: dose 10 mg/kg, time < 72 hrs, route iv. Type of data set: ADME, organism-based. The procedure, abridged: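 BALB/c mice carried 4T1 cells implanted in the mammary fat pad and received a single iv dose of 10 mg/kg. Parent drug and released docetaxel were assayed in plasma and tumor tissue up to 72 h. Parameters came from noncompartmental analysis, n = 6, mean ± SD.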

Data set [11] relates to 4T1. Briefly: Antitumor activity against mouse 4T1 cells implanted in BALB/c mouse assessed as decrease in S100A8 mRNA expression in lung at 20 mg/kg,iv administrated qd for 2 days by qRT-PCR analysis. It counts as functional, organism-based. As to conditions: time 2.0 day. The procedure, abridged: (§3)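 Day 19 after 4T1 implantation, mice randomised into five groups; iv vehicle or 20 mg/kg plus ip C12-iE-DAP (50 μg/mouse) and MDP (100 μg/mouse) once daily for 2 days; killed after 48 h; lung mRNA for MMP8, MMP9, PROK2, S100A8, S100A9 and IL-1β by qPCR; mean ± SEM.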

The nature of data set [12]: Stability in mouse hepatocyte assessed as compound remaining at 3 uM incubated upto 120 mins. It counts as ADME, cell-based. As to conditions: hepatocytes, 2 h.
Data set [13] is described as follows: AUC (0-t) in female rat at 4 mg/kg,iv measured upto 24 hrs. The conditions noted are these: in vivo. Also on record: time < 24 hrs, dose 4 mg/kg, route iv. Type of data set: ADME, organism-based. The gist of the method:
(§4)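 Single iv dose: rats 2, 4 or 8 mg/kg by intravenous injection; Beagle dogs 1, 2 or 4 mg/kg by intravenous infusion. Plasma concentration–time data were analysed by sex and pooled. Reported parameters: Cmax, Tmax, AUC0−t, AUC0−∞, MRT0−∞, t1/2, CL, Vss, given as mean ± SD.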

The next data set deals with SF-295. Kind of data set: Antiproliferative activity against human SF-295 cells assessed inhibition of cell growth incubated for 72 hrs by SRB assay. It counts as functional, cell-based. The conditions noted are these: SF-295, 72 h.
A short description of data set [14]: AUC (0-t) in rat at 2 mg/kg,iv measured upto 24 hrs. Set-up: dose 2 mg/kg, time < 24 hrs, route iv. As to conditions: in vivo. Type of data set: ADME, organism-based. The gist of the method: as §4
Data set [15] is described as follows: Drug concentration in plasma of Beagle dog assessed as docetaxel concentration at 1 to 4 mg/kg,iv measured upto 24 hrs. As to conditions: in vivo, dose 1-4 mg/kg. Type of data set: ADME, organism-based, Canis lupus familiaris. The procedure, abridged:
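Beagle dogs were given a single iv infusion at 1, 2 or 4 mg/kg. Plasma parent drug and released docetaxel were followed over time. Cmax, Tmax, AUC, MRT, t1/2, CL and Vss were reported by sex and for all dogs combined.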

Data set [16] has as its system 4T1. Briefly: Antitumor activity against mouse 4T1 cells implanted in BALB/c mouse assessed as decrease in IL-1beta mRNA expression in lung at 20 mg/kg,iv administrated qd for 2 days by qRT-PCR analysis. It counts as functional, organism-based. The conditions noted are these: time 2.0 day. The gist of the method: as §3
Data set [17] is described as follows: MRT in mouse tumor implanted with mouse 4T1 cells at 10 mg/kg,iv measured upto 72 hrs. Type of data set: ADME, organism-based, Neoplasm.
The nature of data set [18]: Clearance in female rat at 8 mg/kg,iv measured upto 24 hrs. Type of data set: ADME, organism-based. As to conditions: in vivo. The gist of the method: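 Rats were given a single iv injection at 2, 4 or 8 mg/kg. Plasma parent drug and released docetaxel were followed over time. Cmax, Tmax, AUC, MRT, t1/2, CL and Vss were reported for males, females and all animals combined.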

Data set [19] is described as follows: AUC (0-infinity) in male Beagle dog at 4 mg/kg,iv measured upto 24 hrs. Type of data set: ADME, organism-based, Canis lupus familiaris. Also on record: dose 4 mg/kg, time < 24 hrs, route iv. As to conditions: in vivo. The gist of the method: as §4
Data set [20] is described as follows: AUC (0-t) in male Beagle dog at 4 mg/kg,iv measured upto 24 hrs. As to conditions: in vivo. It counts as ADME, organism-based, Canis lupus familiaris. Set-up: dose 4 mg/kg, time < 24 hrs, route iv. The procedure, abridged: as §4
Data set [21] is described as follows: Toxicity in BALB/c mouse xenografted with human MDA-MB-231 cells assessed as body weight loss at 10 mg/kg,iv administrated once per week for 3 weeks. Type of data set: organism-based. The conditions noted are these: in vivo, 504 h.
Data set [22] in a line: Half life in male rat at 2 mg/kg,iv measured upto 24 hrs. Type of data set: ADME, organism-based. As to conditions: in vivo.
The test system of data set [23] is 4T1. Briefly: Antitumor activity against mouse 4T1 cells implanted in BALB/c mouse assessed as increase in tumor NOD1 expression level at 5 to 20 mg/kg,iv administrated once per week for 4 weeks by western blot assay. Type of data set: functional, organism-based. The conditions noted are these: dose 5-20 mg/kg. The gist of the method:
as §2

The next data set concerns MDA-MB-231. Briefly: Antitumor activity against human MDA-MB-231 cells xenografted with BALB/c mouse assessed as inhibition of tumor growth at 10 mg/kg,iv administrated once per week for 3 weeks. Type of data set: functional, organism-based. The gist of the method: as §1
Data set [24] in a line: Drug excretion in rat feces at 4 mg/kg,iv measured upto 72 hrs. Type of data set: ADME, organism-based. As to conditions: faeces, read-out: Drug excretion.
Data set [25] can be described thus: Half life in rat at 2 mg/kg,iv measured upto 24 hrs. It counts as ADME, organism-based. As to conditions: in vivo.
A short description of data set [26]: Volume of distribution at steady state in male Beagle dog at 1 mg/kg,iv measured upto 24 hrs. The conditions noted are these: in vivo, read-out: Vdss. It counts as ADME, organism-based, Canis lupus familiaris.

`CC(=O)O[C@@]12CO[C@@H]1C[C@H](O)[C@@]1(C)C(=O)[C@H](O)C3=C(C)[C@@H](OC(=O)[C@H](O)[C@@H](NC(=O)OC(C)(C)C)c4ccccc4)C[C@@](O)([C@@H](OC(=O)c4ccccc4)[C@H]21)C3(C)C` [DOCETAXEL ANHYDROUS]: in data set [1], the Activity result is recorded as “Toxic”. Also, in the data set on 4T1 [2], the result was Active.

For the compound `CC(=O)O[C@@]12CO[C@@H]1C[C@H](O)[C@@]1(C)C(=O)[C@H](O)C3=C(C)[C@@H](OC(=O)[C@H](OC(=O)CCC(=O)NCCCC[C@H](NC(=O)CC[C@@H](NC(=O)[C@H](C)NC(=O)/C=C/c4ccc(F)cc4Cl)C(N)=O)C(=O)O)[C@@H](NC(=O)OC(C)(C)C)c4ccccc4)C[C@@](O)([C@@H](OC(=O)c4ccccc4)[C@H]21)C3(C)C`, the IC50 in the data set on COLO 205 and with SF-295 was 16.3 nM in each case. The Activity entry in data set [3], in data set [4], in [6] and in data set [21] was “Non-Toxic” throughout. Also, the inhibition entry in the data set on NCI-H1975 and with MDA-MB-231 was “Active” in each case. Also, the Tmax in [5] and in data set [9] was 30 min each time. The Vd stood at 0.09 L/kg in [7] and 0.134 L/kg in data set [26]. In addition, the outcome with 4T1 [8], in the data set on 4T1 [11] and with 4T1 [16] was Active. The Cmax – broadly, the highest concentration seen after dosing – in data set [10] was determined as 14.7 µM. The Stability result in data set [12] is listed as “Stable”. Further, the figures for the AUC(0-t) at 24 h in data set [13], in data set [14] and in data set [20] were 13000 ng·h/mL, 5200 ng·h/mL and 15200 ng·h/mL, respectively. In data set [15], the Drug uptake is on record as 0.23%. In data set [17], the MRT (usually a mean duration of stay, worked out from the concentration-time curve) turned out to be 2.2 h. The clearance (commonly the volume of plasma or blood freed of the substance per unit of time) in [18] came to 3.39 mL/min/kg. Besides, the AUC(0-inf) – broadly, total exposure, with the tail of the curve extrapolated – in data set [19] was determined as 15300 ng·h/mL. Also, the half-life (as a rule, how long it takes for the measured level to halve) in [22] was 9 min; in [25] it was 7.8 min. Further, in the data set with 4T1 [23], the result was inactive. In data set [24], the dose excreted at 72 h amounted to 69.9%.
